From ChEMBL document CHEMBL3351676, “Polyyne hybrid compounds from Notopterygium incisum with peroxisome proliferator-activated receptor gamma agonistic effects” (J Nat Prod, 2014)
Activity calls are given as the source filed them. No cut-off for these calls is given here.

Experiments:
RAW264.7 = experiment: Inhibition of LPS and IFNgamma-induced nitric oxide production in mouse RAW264.7 cells incubated for 16 hrs by Griess assay; format: functional, cell-based
How it was run: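 RAW 264.7 macrophages stimulated with LPS plus IFN-γ to induce iNOS. Compounds dissolved in DMSO and diluted in PBS. Nitrite in supernatants measured by Griess assay against a sodium nitrite standard curve after 16 h. Activity expressed relative to LPS/IFN-γ/0.1% DMSO control; L-NMMA as positive control. Eight concentrations, at least three independent experiments, each in duplicate.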

[1] = biological target: T1, Peroxisome proliferator-activated receptor gamma (Homo sapiens) (UniProt P37231); experiment: Agonist activity at human PPARgamma expressed in HEK293 cells assessed as induction of receptor activation at 10 uM incubated for 18 hrs by luciferase reporter gene assay relative to untreated control; format: cell-based
T1 sequence (whole entry): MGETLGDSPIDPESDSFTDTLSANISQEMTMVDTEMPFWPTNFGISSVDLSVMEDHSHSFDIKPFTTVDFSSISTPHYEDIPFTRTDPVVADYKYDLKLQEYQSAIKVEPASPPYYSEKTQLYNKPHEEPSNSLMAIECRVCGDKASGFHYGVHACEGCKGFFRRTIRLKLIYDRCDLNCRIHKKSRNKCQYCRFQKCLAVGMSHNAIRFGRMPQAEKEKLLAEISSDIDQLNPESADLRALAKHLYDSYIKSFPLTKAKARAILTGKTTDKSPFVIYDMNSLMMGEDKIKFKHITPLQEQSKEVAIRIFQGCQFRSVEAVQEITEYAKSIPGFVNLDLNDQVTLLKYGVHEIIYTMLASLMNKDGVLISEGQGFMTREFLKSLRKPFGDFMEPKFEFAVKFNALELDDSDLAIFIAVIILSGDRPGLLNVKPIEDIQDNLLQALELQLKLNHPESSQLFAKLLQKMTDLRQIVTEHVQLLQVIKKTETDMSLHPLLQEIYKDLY
How it was run: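 HEK-293 cells in DMEM with 10% FBS, transfected by calcium phosphate with human PPARγ1 plasmid, tk-PPREx3-luc reporter and pEGFP-N1. After 6 h, replated in phenol-red-free DMEM with charcoal-stripped FBS. Treated 18 h; DMSO ≤0.1% as solvent control. Firefly luciferase luminescence normalized to EGFP fluorescence per well.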

| Structure (SMILES) | inhibition (RAW264.7) | Activity [1] |
| --- | --- | --- |
| C=C[C@@H](O)C#CC#C[C@H](/C=C\CCCCCCC)O[C@]1(C)CC[C@@H](O)[C@]2(C)CC[C@@H](C(C)C)[C@@H](O)[C@H]21 | inactive | inactive |
| C=C[C@H](C#CC#C[C@@H](O)/C=C\CCCCCCC)O[C@]1(C)CC[C@@H](O)[C@]2(C)CC[C@H](C(C)C)[C@H](O)[C@H]21 | inactive | inactive |
| C=C[C@@H](O)C#CC#C[C@H](/C=C\CCCCCCC)O[C@]1(C)CC[C@@H](O)[C@]2(C)CC[C@H](C(C)C)[C@H](O)[C@H]21 | inactive | inactive |
| C=C[C@@H](O)C#CC#C[C@H](/C=C\CCCCCCC)O[C@]1(C)CC[C@@H](C(C)C)[C@@H](O)[C@@H]2[C@@](C)(O)CC[C@]21O | inactive | inactive |
| C=C[C@@H](O)C#Cc1c2c(cc3cc(OC)c(O)cc13)CO[C@H]2/C=C\CCCCCCC | inactive | inactive |
| C=C[C@H]1OCc2cc3cc(OC)c(O)cc3c(C#C[C@@H](O)/C=C\CCCCCCC)c21 | inactive | – |
| C=C[C@H](C#CC#C[C@@H](O)/C=C\CCCCCCC)O[C@]1(C)CC[C@@H](C(C)C)[C@@H](O)[C@@H]2[C@@](C)(O)CC[C@]21O | inactive | inactive |
| C=C[C@H](C#CC#C[C@@H](O)/C=C\CCCCCCC)O[C@]1(C)CC[C@@H](O)[C@]2(C)CC[C@@H](C(C)C)[C@@H](O)[C@H]21 | inactive | – |
| C=C[C@H](C#CC#C[C@@H](O)/C=C\CCCCCCC)O[C@]1(C)CCC[C@]2(C)CC[C@@H](C(C)(C)O)C[C@H]21 | inactive | – |
| C=C[C@@H](O)C#CC#C[C@H](/C=C\CCCCCCC)O[C@]1(C)CCC[C@]2(C)CC[C@@H](C(C)(C)O)C[C@H]21 | inactive | – |
